# NadD inh = blocks S. aureus nicotinate mononucleotide adenylyltransferase. hit rate 0.78% among 360,000. inhibition, % at 20 µM. purified NadD enzyme, colorimetric absorbance read-out. AID 602399; in the data active = inhibition above about 26%
# CSN inh = inhibitors of human CSN-mediated cullin deneddylation. Q92905. Purified CSN, SCF-Nedd8-OG deneddylation, fluorescence polarization. inhibition, % at 12.5 µM. hit rate 0.38% among 360,000;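 active = pattern-corrected inhibition above about 35%, with an unprinted fluorescence ratio check between 0.5 and 1.5, limit read from the data, passing the limit was not always enough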;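 also: 0% = enzyme with substrate and 100% = substrate without enzyme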
#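 test system = HEK293T-derived human Csn5 enzyme | amount = 0.24 nM Csn5 enzyme, final concentration | medium = Tris/NaCl/DTT buffer, pH 7.5 | schedule = 90 min reaction at room temperature | signal = FP | evaluation = inhibition of Csn5 cleavage, % | compound dosing = single dose of 12.5 µM compound with 0.25% DMSO | probe or stimulus = 10 nM SCFSkp2-Nedd8OG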
# TPT1 inhibitor = blocks Candida albicans tRNA 2'-phosphotransferase; recombinant caTPT1, FP RNA substrate dephosphorylation; hit rate 0.81% among 300,000; inhibition, % at 5 µM;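 active = inhibition above the mean of all tested compounds plus 3 SD, set per screening campaign, cut at about 24% in these data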;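 also: plate controls were DMSO alone for no effect and ferristatin control at 100 nM for full effect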
# PP1 counter = counter-screen for PP5 inhibitors: inhibitors of human PP1-alpha | P62136 | purified PP1alpha, OMFP fluorescence | inhibition, % at 6.7 µM | hit rate 0.9% among 320,000 | AID 2235;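 active = inhibition above the mean inhibition of all tested compounds plus 3 SD, computed separately for each screening campaign, cut at about 15% in these data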
# Target sequence (P62136 whole entry, looked up): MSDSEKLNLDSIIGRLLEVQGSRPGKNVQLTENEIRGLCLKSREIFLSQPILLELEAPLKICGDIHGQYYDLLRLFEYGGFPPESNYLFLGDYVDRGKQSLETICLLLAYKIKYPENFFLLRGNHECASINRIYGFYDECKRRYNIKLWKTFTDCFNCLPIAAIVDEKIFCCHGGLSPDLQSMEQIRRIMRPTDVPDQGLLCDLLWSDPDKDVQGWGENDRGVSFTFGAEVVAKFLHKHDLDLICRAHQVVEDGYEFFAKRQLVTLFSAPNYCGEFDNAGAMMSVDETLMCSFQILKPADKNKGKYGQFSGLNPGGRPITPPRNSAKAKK
# HNF4A DNA FP = change in binding of human HNF4 alpha to DNA; AID 1224865; hit rate 0.3% among 360,000; activity change, % at 10 µM; P41235; HNF4a-FITC DNA binding, fluorescence polarization, 1 h; in the data active = activity change above about 30%, passing the limit was not always enough
# Rpn11 block = blocks the human proteasome subunit Rpn11; human 26S proteasome, Ub4-pepOG fluorescence polarization; 20S core pre-blocked with epoxomicin; inhibition, % at 20 µM; hit rate 0.59% among 360,000; AID 588493;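 active = inhibition at 20 µM, scaled to each plate's controls, above about 33%, limit read from the data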
# * hit, by the source's call; · = not tested or not shown. This is a sample that favours compounds with a hit; in the whole collection about 2.7% have one here.
SMILES,NadD inh,CSN inh,TPT1 inhibitor,PP1 counter,HNF4A DNA FP,Rpn11 block
Cc1cc(-c2ccc(Br)s2)nc(-n2cccc2)n1,19,6,·,·,50*,32
O=C(Oc1c(Cl)cc(Cl)c2cccnc12)c1cccc([N+](=O)[O-])c1,8,-4,-2,2,1,49*
O=C(c1cccs1)N1CCN(S(=O)(=O)c2cccc(Cl)c2Cl)CC1,3,-6,·,·,0,-14
C#CCOCCOCCOCCNc1nc(N2CCN(C(=O)CCCCCCCCCCNC(=O)[C@H]([C@@H](C)CC)n3cc(CCCCN=C(N)N)nn3)CC2)nc(N2CCN(C(=O)CCCCCCCCCCNC(=O)[C@H]([C@@H](C)CC)n3cc(CCCCN=C(N)N)nn3)CC2)n1,·,·,-1,74*,·,·
COc1cc(C2Nc3cccc4cccc(c34)N2)cc(OC)c1O,32*,-2,-1,36*,0,-9
CCN(C(=O)COC(=O)c1cc([N+](=O)[O-])ccc1N1CCOCC1)C1CCCCC1,-4,3,-4,-5,-6,0
O=S(=O)(Nc1nc(-c2ccco2)c(-c2ccco2)s1)c1ccc(F)cc1F,6,39*,·,·,-9,6
Cc1c(OCC(=O)N[C@@H](Cc2ccccc2)C(=O)O)ccc2c1oc(=O)c1ccccc12,4,-1,3,15*,8,-2
COc1ccc(NC(=O)C2=CC=CN3CCS(=O)(=O)N=C23)c(OC)c1,-3,4,·,·,-2,-2
O=C(NNc1c2ccccc2nc2ccccc12)c1ccc(O)cc1O,31*,-1,20,0,2,15
Cc1ccc(C(=O)N2CCN(c3ccc4c(c3)C3CC4CCN3C(=O)OCc3ccccc3)CC2)cc1 (centres undefined),7,-4,·,·,4,16
O=Cc1ccc(-c2ccccc2C(=O)O)o1,0,-6,-4,-2,-4,-10
Cc1ccc(C2=NOC(C)(c3nnc(-c4ccc(Cl)cc4)o3)C2)cc1 (centres undefined),-7,1,0,0,36*,-1
O=C(c1ccco1)N1CCN(C(=O)C2CCN(S(=O)(=O)Cc3ccccc3)CC2)CC1,1,62*,-2,-2,3,-6
COc1ccc(N=C2S/C(=C\c3ccc(OCC(=O)O)cc3)C(=O)N2CCc2c[nH]c3ccccc23)cc1,29,36*,·,·,-74,5
Cc1cc(C)c2nc(NNC(=O)c3ccc(S(=O)(=O)N4CCCCC4)cc3)sc2c1,19,0,-3,16*,2,17
CCOc1cccc(/C=C/c2ccc3cccc(O)c3n2)c1O,5,-5,-1,12,1,-15
CCOc1cc(C2C(C#N)=C(N)SC(N)=C2C#N)ccc1OCCN1CCOCC1,4,6,46*,0,4,19
CCOC(=O)c1c(NC(=O)COC(=O)CCOc2ccc(OCC)cc2)sc(C(=O)N(C)C)c1C,-1,121*,-1,-1,-1,-1
O=C(Nc1ccccc1)Nc1cccc(NC(=O)Nc2ccccc2)c1F,4,-3,-3,16*,-5,-3
Cc1ccc(CN(C(=O)COc2cccc(C)c2C)C2CCS(=O)(=O)C2)o1 (centres undefined),-1,3,-2,0,0,3
C[C@H]1CNC(=O)c2c(C(=O)NC3CCN(C(=O)OC(C)(C)C)CC3)ncn21,-7,-1,·,·,-1,4
O=c1c2ccccc2nc2n1CCCCC2,-7,0,1,4,0,-4
Cc1cc2cc(C(c3nnnn3C(C)(C)C)N(Cc3ccco3)CC3CCCO3)c(=O)[nH]c2cc1C (centres undefined),8,7,2,0,43*,17
COc1ccc(C(C)(NC(C)=O)c2nc(-c3ccc(F)c(Cl)c3)cs2)cc1 (centres undefined),-8,7,·,·,2,-1
SMILES,NadD inh,CSN inh,TPT1 inhibitor,PP1 counter,HNF4A DNA FP,Rpn11 block
CC(C)n1cc(/C=N/Nc2ccc(Cl)c(C(=O)O)c2)c2ccccc21,17,40*,0,2,-40,1
Cc1nc(SCc2ccc(Cl)c(Cl)c2)n[nH]1,-7,3,·,·,118*,-3
N#CC(C(=O)NCCc1ccccc1)c1nc2ccccc2nc1N1CCOCC1 (centres undefined),-5,39*,2,0,49,·
O=C(Nc1cc(S(=O)(=O)N2CCOCC2)ccc1Cl)C1CCC1,-2,-1,-1,-9,3,-4
CC1(C)C(/C=C/C=C/C=C/C=C2\N(CCCCS(=O)(=O)O)c3ccc4ccccc4c3C2(C)C)=[N+](CCCCS(=O)(=O)[O-])c2ccc3ccccc3c21,67*,83,75*,59*,-25,27
C=CCC1=C/C(=C\c2c(N)n3nc(CC(=O)N4CCCC4)sc3nc2=O)C=C(OC)C1=O,6,34,20,-5,16,·
Cc1cc(C)cc(-n2c(C)cc(/C=C3\C(=N)N4N=C(CC(C)C)SC4=NC3=O)c2C)c1,35*,9,1,-4,-1,20
O=C(CCNC(=O)C1CCN(S(=O)(=O)c2ccccc2)CC1)Nc1cccc(C(F)(F)F)c1,-7,-1,1,0,0,-1
COc1ccc(OC)c(S(=O)(=O)N2CCN(C(=O)c3cc(C4CC4)nn3-c3ccccc3)CC2)c1,-7,-2,·,2,2,-2
O=C(CC[C@H]1O[C@@H](n2cnc3c(NC(=O)c4ccccc4)ncnc32)[C@H](O)[C@@H]1O)N[C@@H](CO)Cc1c[nH]c2ccccc12,-3,1,·,·,1,2
CC(=O)c1ccc(NC(=O)CN2C(=O)/C(=C/C=C/c3ccccc3)SC2=S)cc1,36*,32,14,12,23,·
Cc1cccc(Cc2cnc(N3C(=N)SC(C)C3=O)s2)c1 (centres undefined),1,3,-2,4,1,11
COC(=O)c1ccc(CNCC(O)COc2ccc(-c3ccccc3)cc2)cc1 (centres undefined),-2,-1,1,8,4,-2
Cc1ccc(C(=O)Nc2nnc(CC(=O)N/N=C/c3ccncc3)s2)cc1,15,2,10,15*,5,24
CCOC(=O)COc1ccc(Br)cc1/C=C\c1[nH]c(=O)[nH]c(=O)c1[N+](=O)[O-],2,29,-2,5,-2,-2
CCCN1C(=O)/C(=C/c2ccc(C)o2)SC1=Nc1ccc(OC)cc1,12,8,-2,-3,-1,-1
COc1cc(C)c(CN2CCC(n3nccc3NC(=O)C3CC3)CC2)cc1C,1,1,0,-2,4,-7
Cc1ccc(C2=NN(S(C)(=O)=O)C(c3ccc4c(c3)OCO4)C2)cc1 (centres undefined),1,12,0,1,51*,40
Nc1ncn(C(=S)Nc2ccccc2)n1,3,-2,·,·,-3,4

# Screening results as filed in PubChem.
